From ChEMBL document CHEMBL1144581, “alpha-Amino acid derivatives as proton pump inhibitors and potent anti-ulcer agents” (2007)

Tests used:
[1] = species on record: Rattus norvegicus; test: Inhibition of gastric H+/K(+)-ATPase activity in Sprague-Dawley rat microsomal vesicles at 10 umol; assay type: microsomes; conditions: Stomach, Microsome
Summary of the method: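 Rat gastric microsomes were prepared by density gradient and differential centrifugation. The medium held 40 mM Tris-HCl pH 7.4, 2 mM MgCl2, 10 mM KCl (water for blank) and […] vesicular protein. Compound was preincubated 30 min at 37 °C. Tris-ATP at 0.3, 1.0 or 3 mM was then added for 20 min and stopped with chilled 10% TCA. Released Pi was read at 530 nm; % inhibition vs control.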

[2] = species on record: Rattus norvegicus; test: Antisecretory activity in rat pylorus ligation-induced ulcer model determined by ratio of total acidity inhibition in drug treated to untreated control; assay type: functional
Summary of the method: (§1)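 Sprague Dawley rats (130-150 g) fasted 24 h with water ad libitum; pylorus ligated through a midline incision under ether anesthesia. Dosing oral, 1 h before ligation. Gastric juice free and total acidity titrated against 0.01 N NaOH, with Topfer's reagent and phenolphthalein as indicators. Values expressed as ratio of percent inhibition, treated vs control group.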

[3] = species on record: Rattus norvegicus; test: Antisecretory activity in rat pylorus ligation-induced ulcer model determined by ratio of free acidity inhibition in drug treated to untreated control; assay type: functional; summary of the method: as §1

Row | SMILES | inhibition [1] [%] | Activity [2] | Activity [3]
1 | CCOC(=O)N1CCC[C@H]1C(=O)OC | 68 | 0.64 | 0.59
2 | O=C(O)[C@@H]1CCC(=O)N1Cc1ccccc1Cl | 32 | 0.51 | 0.66
3 | O=C(O)[C@@H]1CCC(=O)N1Cc1ccccc1Cc1ccccc1 | 71 | 0.33 | 0.48
4 | CC(C)N1C(=O)CC[C@H]1C(=O)OC(C)(C)C | 52 | 0.69 | 0.72
5 | CC(C)(C)[C@H]1OC(=O)[C@@]2([C@@H](O)c3ccccc3)CCC(=O)N12 | 44 | 0.27 | 0.17
6 | O=C(O)[C@@H]1CCC(=O)N1Cc1cccc2ccccc12 | 53 | 0.91 | 0.35
7 | CC(C)(C)OC(=O)[C@@H]1CCC(=O)N1Cc1ccccc1 | 92 | 0.52 | 0.34
8 | COC(=O)[C@@H]1CCCN1C(=O)c1ccccc1 | 91 | 1.14 | 0.9
